This is a sample that favours compounds with a hit; in the whole collection about 1.9% have one here.
LEDGF integ inh = blocks HIV-1 LEDGF/p75-dependent DNA integration; TR-FRET IN-LEDGF/p75 DNA integration, Eu/Cy5; inhibition, % at 3.7 µM; 370,000 tested, 0.64% active; AID 743269;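 active means inhibition above the screen-wide mean plus 3 SD, cut at about 13% in these data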;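 further: signal is the Cy5 over europium emission ratio at 671 and 618 nm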
TDP2 inh = TDP2 (human) inhibition, absorbance primary screen. recombinant TDP2, T5PNP hydrolysis, p-nitrophenol absorbance 415 nm. AID 720702. inhibition, % at 12.8 µM. 370,000 tested, 0.34% active;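 active means inhibition above the mean of all tested compounds plus 3 SD, set per campaign, cut at about 25% in these data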
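Test system: Human TDP2 enzyme | Reagent: 5 mM T5PNP | Compound dosing: 12.8 µM single point, 1% DMSO | Incubation: Enzyme reaction with compound for 2 h at 37 °C | Technique: p-Nitrophenol epi absorbance | Read-out: % inhibition relative to enzyme-containing and enzyme-free wells | Benchmarks: High control without enzyme, low control DMSO plus TDP2 | Replicates: Singlicate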
DDE Tn7 FP inh = inhibitors of Tn7 peptide binding to human fibrin DD(E) | P02675 | FP displacement of FITC-Tn7 peptide from fibrin DD(E); 0% = median of compound wells per plate | inhibition, % at 8.3 µM | 370,000 tested, 0.13% active | AID 720508;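 active means inhibition above the mean of compounds falling within the control limits plus 3 SD of them, cut at about 14% in these data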
Target sequence (P02675 whole entry, looked up): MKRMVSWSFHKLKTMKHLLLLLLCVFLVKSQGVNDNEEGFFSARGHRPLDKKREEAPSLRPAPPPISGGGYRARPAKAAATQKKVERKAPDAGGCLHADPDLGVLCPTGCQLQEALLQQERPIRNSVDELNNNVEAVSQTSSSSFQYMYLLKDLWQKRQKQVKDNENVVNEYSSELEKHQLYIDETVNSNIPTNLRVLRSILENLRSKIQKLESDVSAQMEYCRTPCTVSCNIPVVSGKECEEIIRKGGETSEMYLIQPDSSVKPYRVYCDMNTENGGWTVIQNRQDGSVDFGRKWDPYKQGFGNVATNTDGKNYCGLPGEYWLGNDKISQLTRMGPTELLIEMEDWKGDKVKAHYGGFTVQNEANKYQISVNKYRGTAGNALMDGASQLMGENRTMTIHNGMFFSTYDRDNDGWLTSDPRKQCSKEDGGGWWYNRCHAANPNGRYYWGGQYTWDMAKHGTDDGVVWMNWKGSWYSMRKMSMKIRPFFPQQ
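Assay system: Human fibrin DD(E) protein | Medium: Tris buffer with calcium and detergent, pH 7.8 | Reagent: 0.1 µM fluorescent Tn7 | Compound dosing: Single point at 8.3 µM | Times: 10 min preincubation, 3 h with tracer, room temperature | Detection: Fluorescence polarization of the labelled Tn7 tracer | Controls: Aha-Tn7 high control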
DDE Tn6 FP inh = inhibitors of Tn6 peptide binding to human fibrin DD(E); P02675; Fibrin DD(E) TRITC-Tn6 fluorescence polarization displacement; inhibition, % at 8.3 µM; 370,000 tested, 0.21% active;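 active means inhibition above a per-campaign cutoff: mean of compounds within control limits plus 3 SD, cut at about 15% in these data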
MBD2 inh = blocks human MBD2 binding to methylated DNA; AID 686964; 370,000 tested, 0.31% active; TR-FRET, MBD2 binding to methylated oligonucleotide; Q9UBB5; inhibition, % at 4.4 µM; in the data active means inhibition above about 13%
UHRF1 MBD2 ctr = blocks human UHRF1 binding to methylated DNA | Q96T88 | UHRF1 binding to methylated oligo, TR-FRET | inhibition, % at 4.4 µM | 370,000 tested, 0.75% active; in the data active means inhibition above about 21%;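 further: UHRF1 SRA domain binding a hemimethylated CpG hairpin DNA probe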
A number is an active result; i = inactive; ! = a repeat was not active.

SMILES	LEDGF integ inh	TDP2 inh	DDE Tn7 FP inh	DDE Tn6 FP inh	MBD2 inh	UHRF1 MBD2 ctr
CC(NC(=O)C1CCN(CCOc2ccc(Cl)cc2)CC1)c1cccc2ccccc12 (centres undefined)	i	i	i	i	i	25
COc1cc(Br)cc(/C=N/NC(=O)Cc2ccccc2)c1O	i	i	i	i	i	i
O=C(O)CCNc1cc(N2CCN(C(=O)c3ccco3)CC2)c2noc3c2c1C(=O)c1ccccc1-3	i	38	i	46	i	i
CC[C@@]1(C(=O)OC)N[C@H](CN(C)C(=O)Nc2ccc(OC)cc2)[C@@H]2C(=O)N(C)C(=O)[C@@H]21	i	i	i	i	i	22
O=C(CSc1ccccc1)N1CCC(Oc2cccnc2)CC1	i	i	i	i	i	i
COc1ccccc1C(=O)N1CCN(C(=O)[C@@H](Cc2ccccc2)NC(=O)[C@H]2O[C@@H](n3ccc(N)nc3=O)[C@H](O)[C@@H]2O)CC1	i	i	i	i	i	i
Nc1[nH]c(C(=O)c2ccc(Br)cc2)c(-c2ccncc2)c1C(=O)NCCc1c[nH]c2ccccc12	i	i	i	i	i	i
CC(C)(C)Cc1c(-c2ccc(C#N)cc2)nc2ccc(Cl)cn12	i	i	i	i	i	21
O=C(Nc1ccncc1)c1ccc2c(c1)C(=O)N(C1CCCCC1)C2=O	i	i	i	i	i	26
Cc1ccc(S(=O)(=O)Nc2ccc(Nc3nccn4c(-c5cccc(OC(F)(F)F)c5)cnc34)cc2)cc1	i	i	i	i	i	90
O=C(CSc1nc2ccccc2c(=O)[nH]1)NC1CCCCC1	i	i	i	i	i	i
COc1ccc(/C(O)=C2/C(=O)C(=O)N(CC3CCCO3)C2c2cccc(OC)c2)cc1 (centres undefined)	i	i	i	i	i	i
CC1=CC(=O)C(C(C)C)=C/C1=N\OS(=O)(=O)c1ccccc1	i	i	i	i	i	i
CCOC(=O)CC1COc2ccccc2N1C(=O)c1cccc([N+](=O)[O-])c1 (centres undefined)	i	i	i	i	i	40
Nn1c(SCC(=O)Nc2ccc(S(=O)(=O)Nc3nccs3)cc2)nnc1-c1ccco1	i	i	i	i	i	i
O=C(CSc1n[nH]c(=O)n1C1CC1)Nc1ccccc1	i	i	i	i	i	i
Cc1cc(=O)oc2cc(NC(=O)COc3cccc(C(F)(F)F)c3)ccc12	i	i	i	i	i	56
CCOC(=O)c1ccc(NC(=O)c2cc(OC)c(OC)c(OC)c2Br)cc1	i	i	i	i	i	i
CCCc1nc2ccc(Cl)cn2c1Cc1ccc(C)cc1	i	i	i	i	i	21
O=C(Nc1ccc(C(=O)N2CCCC2)cc1)C1CCC1	i	i	i	i	i	23
O=C(Cn1nnc(-c2ccccc2)n1)Nc1cccc(S(=O)(=O)N2CCOCC2)c1	i	i	i	i	i	29
CC1=CC(C)(C)N2C(=O)C3(C(C#N)=C(N)OC4=C3C(=O)CC(C)(C)C4)c3cccc1c32 (centres undefined)	i	i	i	i	i	21
O=C(C1=C(O)C(=O)N(CCOCCO)C1c1cccs1)c1cccs1 (centres undefined)	i	i	i	i	i	56
CC(=O)c1cccc(NC(=O)c2cc(C)no2)c1	i	i	i	i	i	64
COc1cc(N)c(C(=O)c2nccc3cc(OC)c(OC)cc23)cc1OC	i	i	i	i	i	i
SMILES	LEDGF integ inh	TDP2 inh	DDE Tn7 FP inh	DDE Tn6 FP inh	MBD2 inh	UHRF1 MBD2 ctr
Cc1ccc(Cc2c(-c3ccco3)nc3ccc(Br)cn23)cc1	i	i	i	i	i	i
Cc1n[nH]c(C)c1S(=O)(=O)N1CCC(C(=O)O)CC1	i	i	i	i	i	20.7
CC(c1ccco1)N(C(=O)c1ccccc1NS(=O)(=O)c1cc([N+](=O)[O-])ccc1Cl)c1ccccn1 (centres undefined)	i	i	i	i	i	26
O=C(CCCCCNC(=O)c1ccccc1)N/N=C/c1ccc(O)cc1O	i	i	i	i	i	21
C(#Cc1ccccc1)C[N+]1(CC#Cc2ccccc2)CCCC1	i	i	i	i	i	i
COc1cc2c(cc1OC)C(SC)=NC1(CCCC1)C2	i	i	i	i	i	27
COc1cc(C2C(C(=O)c3ccco3)=C(O)C(=O)N2CC2CCCO2)ccc1O (centres undefined)	i	i	i	i	i	i
CN1CCCCC(NC(=O)c2cccs2)C1=O (centres undefined)	i	i	i	i	i	i
COc1ccc2c(CCNC(N)=S)c[nH]c2c1	i	i	i	i	i	i
C[C@@H]1CN(C(=O)OC(C)(C)C)CCN1c1ccc(N2CC[C@@H](O)C2)c(C#N)c1	i	i	i	i	i	i
COc1ccc(CCN2C(=O)CCC2(C)c2nnnn2-c2c(C)cccc2C)cc1OC (centres undefined)	i	i	i	i	i	21.9
COc1ccc(CCN2C(=O)COc3ccccc3C2C(=O)NCc2ccccc2)cc1OC (centres undefined)	i	i	i	i	i	23
N#CCc1cccnc1Sc1ccc(Cl)cc1	i	i	i	i	i	26
O=C(Nc1nccs1)[C@@H]1CCCN1S(=O)(=O)c1ccccc1F	i	i	i	i	i	i
COc1ccc(OC)c(/C=N/NC(=O)c2ccc(N(C)S(=O)(=O)c3ccccc3)cc2)c1	i	i	i	i	i	i
COC(=O)[C@]12C[C@H](CC(=O)NCc3cccc(C(F)(F)F)c3)C(=O)N(Cc3cccc4ccccc34)C1=C[C@H](COCc1ccccc1)O[C@@H]2C	i	i	i	i	i	i
CCOC(=O)c1sc2nc(-c3ccco3)c3c(c2c1N)CC(C)(C)OC3	42	i	i	i	i	i
Cc1ccc(CN2CCCCC(NC(=O)Nc3cccc(F)c3)C2=O)cc1 (centres undefined)	i	i	i	i	i	i
C=CCN1C(=O)[C@@H](CC(=O)N2CCN(C(=O)C3CC3)CC2)[C@]2(C(=O)OC)CCCCC=C12	i	i	i	i	i	i
O=[N+]([O-])c1cccnc1C1OCCO1	i	i	i	i	i	i
Cc1cc(/C=C2\SC(=O)NC2=O)c(C)n1-c1ccc(N2CCOCC2)cc1	i	i	i	i	i	i
CC1CN(Cc2cc(=O)n3ccsc3n2)CC(C)O1 (centres undefined)	i	i	i	i	i	21
COc1ccc2nc(N3C(=O)C(O)=C(C(=O)c4ccco4)C3c3ccccc3OC)sc2c1 (centres undefined)	i	i	i	i	i	i
COc1ccc(C2=NNC(=O)CC2)cc1	i	i	i	i	i	23
Cc1cccc(Cl)c1NC(=O)N(C)c1ccccc1	i	i	i	i	i	i
COP(=O)(O)C[C@@H]1CCc2cc(C)cc([C@H](CC(C)C)NC(=O)OCc3ccccc3)c2O1	i	i	i	i	i	i
